Source: ChEMBL document CHEMBL1127343, “"Glycylcyclines". 3. 9-Aminodoxycyclinecarboxamides” (1994)
≈ marks a conversion by molar mass, not a printed value. Where a SMILES comes first, the peptide text is derived from it. The star is where a group is joined. X1 = C[C@H]1c2ccc(N*)c(O)c2C(=O)C2=C(O)[C@]3(O)C(O)=C(C(N)=O)C(=O)[C@@H](N(C)C)C3[C@@H](O)C21

Experiments:
Assay type in all cases: functional
[1] = system: Staphylococcus aureus; assay: In vitro antibacterial activity was measured on gram positive bacteria Staphylococcus aureus UBMS 90-1 tet-M (ribosomal protection) cell lines
Summary of the method: (§1)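 MIC by agar dilution on Mueller-Hinton II agar; inoculum (1–5) × 10^5 CFU/mL; antibiotic range 32–0.004 μg/mL; plates incubated 18 h at 35 °C in forced-air incubator. MIC taken as lowest concentration inhibiting growth. Tetracycline, minocycline and doxycycline run as standards in each assay.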

[2] = system: Staphylococcus aureus; assay: In vitro antibacterial activity was measured on gram positive bacteria Staphylococcus aureus UBMS 90-3 sensitive cell lines; summary of the method: as §1
[3] = system: Escherichia coli; assay: In vitro antibacterial activity was measured on gram negative bacteria Escherichia coli UBMS 90-4 tet-M (ribosomal protection) cell lines
Summary of the method: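 Agar dilution MIC on Mueller-Hinton II agar. Inoculum (1–5) × 10^5 CFU/mL, drug range 32–0.004 μg/mL. Plates incubated 18 h at 35 °C in a forced-air incubator. MIC is the lowest concentration that inhibits growth. The strain panel covered tetracycline-sensitive and -resistant strains. Tetracycline, minocycline and doxycycline were run as standards in each assay.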

[4] = system: Staphylococcus aureus; assay: In vitro antibacterial activity was measured on gram positive bacteria Staphylococcus aureus smith cell lines; summary of the method: as §1
[5] = system: Escherichia coli; assay: In vitro antibacterial activity was measured on gram negative bacteria Escherichia coli J3272 tet-C(efflux resistance) cell lines
[6] = system: Staphylococcus aureus; assay: In vitro antibacterial activity was measured on gram positive bacteria Staphylococcus aureus UBMS 88-7 tet-k(efflux resistance) cell lines
[7] = system: Escherichia coli; assay: In vitro antibacterial activity was measured on gram negative bacteria Escherichia coli UBMS 88-1 tet-B(efflux resistance) cell lines
[8] = system: Escherichia coli; assay: In vitro antibacterial activity was measured on gram negative bacteria Escherichia coli PRP-1 tet-a(efflux resistance) cell lines
[9] = system: Escherichia coli; assay: In vitro antibacterial activity was measured on gram negative bacteria Escherichia coli UBMS 90-5 sensitive cell lines; summary of the method: as §1

Row | SMILES | MIC [1] [µg/mL] | MIC [2] [µg/mL] | MIC [3] [µg/mL] | MIC [4] [µg/mL] | MIC [5] [µg/mL] | MIC [6] [µg/mL] | MIC [7] [µg/mL] | MIC [8] [µg/mL] | MIC [9] [µg/mL]
1 | CN(C)CC(=O)Nc1ccc2c(c1O)C(=O)C1=C(O)[C@]3(O)C(O)=C(C(N)=O)C(=O)[C@@H](N(C)C)[C@@H]3CC1C2 (some centres not stated) | 0.25 (≈ 0.486 µM) | 0.12 (≈ 0.233 µM) | 0.25 (≈ 0.486 µM) | 0.12 (≈ 0.233 µM) | 2 (≈ 3.89 µM) | 1 (≈ 1.94 µM) | 1 (≈ 1.94 µM) | 2 (≈ 3.89 µM) | 0.25 (≈ 0.486 µM)
2 | CC(C)C[C@@H](N)C(=O)Nc1ccc2c(c1O)C(=O)C1=C(O)[C@]3(O)C(O)=C(C(N)=O)C(=O)[C@@H](N(C)C)C3CC1C2 (some centres not stated) | 16 (≈ 29.5 µM) | 8 (≈ 14.7 µM) | 8 (≈ 14.7 µM) | 8 (≈ 14.7 µM) |  |  |  |  | 8 (≈ 14.7 µM)
3 | CNCC(=O)Nc1ccc2c(c1O)C(=O)C1=C(O)[C@]3(O)C(O)=C(C(N)=O)C(=O)[C@@H](N(C)C)C3[C@@H](O)C1[C@H]2C (some centres not stated) | 8 (≈ 15.1 µM) | 4 (≈ 7.54 µM) | 4 (≈ 7.54 µM) | 8 (≈ 15.1 µM) | > 32 | > 32 |  | > 32 | 8 (≈ 15.1 µM)
4 | CCCCNCC(=O)Nc1ccc2c(c1O)C(=O)C1=C(O)[C@]3(O)C(O)=C(C(N)=O)C(=O)[C@@H](N(C)C)C3[C@@H](O)C1[C@H]2C (some centres not stated) | 4 (≈ 6.99 µM) | 0.25 (≈ 0.437 µM) | 1 (≈ 1.75 µM) | 0.5 (≈ 0.873 µM) |  | 8 (≈ 14 µM) |  | 4 (≈ 6.99 µM) | 0.5 (≈ 0.873 µM)
5 | COC(=O)Nc1ccc2c(c1O)C(=O)C1=C(O)[C@]3(O)C(O)=C(C(N)=O)C(=O)[C@@H](N(C)C)C3[C@@H](O)C1[C@H]2C (some centres not stated) | 16 (≈ 30.9 µM) | 0.06 (≈ 0.116 µM) | > 32 | 0.06 (≈ 0.116 µM) |  | 4 (≈ 7.73 µM) |  |  | > 32
6 | CCCCCCCCCC(=O)Nc1ccc2c(c1O)C(=O)C1=C(O)[C@]3(O)C(O)=C(C(N)=O)C(=O)[C@@H](N(C)C)C3[C@@H](O)C1[C@H]2C (some centres not stated) | > 32 | 16 (≈ 26.1 µM) | > 32 | > 32 |  |  |  |  | > 32
7 | C[C@H]1c2ccc(NC(=O)CN)c(O)c2C(=O)C2=C(O)[C@]3(O)C(O)=C(C(N)=O)C(=O)[C@@H](N(C)C)C3[C@@H](O)C21 (some centres not stated) | 16 (≈ 31 µM) | 4 (≈ 7.74 µM) | 8 (≈ 15.5 µM) | 8 (≈ 15.5 µM) | > 32 | > 32 |  | > 32 | 8 (≈ 15.5 µM)
8 | C[C@H]1c2ccc(NC(=O)CN3CCCCC3)c(O)c2C(=O)C2=C(O)[C@]3(O)C(O)=C(C(N)=O)C(=O)[C@@H](N(C)C)C3[C@@H](O)C21 (some centres not stated) | 1 (≈ 1.71 µM) | 0.12 (≈ 0.205 µM) | 1 (≈ 1.71 µM) | 0.25 (≈ 0.428 µM) |  |  |  | 2 (≈ 3.42 µM) | 0.5 (≈ 0.855 µM)
9 | C[C@H]1c2cccc(O)c2C(=O)C2=C(O)[C@]3(O)C(O)=C(C(N)=O)C(=O)[C@@H](N(C)C)[C@@H]3[C@@H](O)C21 (some centres not stated) | 8 (≈ 18 µM) | 0.12 (≈ 0.27 µM) | > 32 | 0.12 (≈ 0.27 µM) | 16 (≈ 36 µM) |  | 32 (≈ 72 µM) | 16 (≈ 36 µM) | 1 (≈ 2.25 µM)
10 | CC(C)C[C@H](N)C(=O)NCC(=O)Nc1ccc2c(c1O)C(=O)C1=C(O)[C@]3(O)C(O)=C(C(N)=O)C(=O)[C@@H](N(C)C)C3[C@@H](O)C1[C@H]2C (some centres not stated) | > 32 | > 32 | > 32 | 16 (≈ 25.4 µM) |  |  |  |  | > 32
11 | CCN(CC)CC(=O)Nc1ccc2c(c1O)C(=O)C1=C(O)[C@]3(O)C(O)=C(C(N)=O)C(=O)[C@@H](N(C)C)C3[C@@H](O)C1[C@H]2C (some centres not stated) | 2 (≈ 3.49 µM) | 0.12 (≈ 0.21 µM) | 0.5 (≈ 0.873 µM) | 0.25 (≈ 0.437 µM) | 2 (≈ 3.49 µM) | 1 (≈ 1.75 µM) | 1 (≈ 1.75 µM) | 4 (≈ 6.99 µM) | 0.5 (≈ 0.873 µM)
12 | C[C@H]1c2ccc(NC=O)c(O)c2C(=O)C2=C(O)[C@]3(O)C(O)=C(C(N)=O)C(=O)[C@@H](N(C)C)C3[C@@H](O)C21 (some centres not stated) | > 32 | 0.12 (≈ 0.246 µM) | > 32 | 0.12 (≈ 0.246 µM) |  |  |  |  | 2 (≈ 4.1 µM)
13 | C[C@H]1c2ccc(NC(=O)CN3CCCC3)c(O)c2C(=O)C2=C(O)[C@]3(O)C(O)=C(C(N)=O)C(=O)[C@@H](N(C)C)C3[C@@H](O)C21 (some centres not stated) | 1 (≈ 1.75 µM) | 0.25 (≈ 0.438 µM) | 0.25 (≈ 0.438 µM) | 0.5 (≈ 0.876 µM) | 1 (≈ 1.75 µM) | 4 (≈ 7.01 µM) |  | 2 (≈ 3.51 µM) | 0.5 (≈ 0.876 µM)
14 | CC(C)C[C@H](NC(=O)[C@H](CC(C)C)NC(=O)[C@H](CC(C)C)NC(=O)[C@@H](N)CC(C)C)C(=O)Nc1ccc2c(c1O)C(=O)C1=C(O)[C@]3(O)C(O)=C(C(N)=O)C(=O)[C@@H](N(C)C)C3[C@@H](O)C1[C@H]2C (some centres not stated) (H-LLLL-X1) | > 32 | 32 (≈ 35.1 µM) | > 32 | 16 (≈ 17.5 µM) |  |  |  |  | > 32
15 | CN(C)[C@@H]1C(O)=C(C(N)=O)C(=O)[C@@]2(O)C(O)=C3C(=O)c4c(O)cccc4C[C@H]3C[C@@H]12 [SANCYCLINE] | 2 (≈ 4.83 µM) | 0.25 (≈ 0.603 µM) | 16 (≈ 38.6 µM) | 0.25 (≈ 0.603 µM) | 4 (≈ 9.65 µM) | 4 (≈ 9.65 µM) |  | 8 (≈ 19.3 µM) | 2 (≈ 4.83 µM)
